Screening data: PubChem BioAssay, The Scripps Research Institute Molecular Screening Center
An excerpt weighted towards active compounds, which were near 2.7% of everything screened.
ASAP1 inh: inhibitors of human ASAP1 ArfGAP activity, primary screen, biochemical, fluorescence polarization; ASAP1-stimulated ARF1 GTP hydrolysis, GDP FP detection; inhibition, % at 16.5 µM; actives 0.19% (n = 360,000); in the data active means inhibition above about 25%;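 further: 0% = vehicle with enzyme and substrate and 100% = no enzyme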
PAFAH1B3 inh: PAFAH1B3 enzyme inhibitors, primary screen, biochemical, fluorescence polarization, human; Platelet-activating factor acetylhydrolase IB subunit alpha1 (Homo sapiens), Q15102; recombinant PAFAH1B3, FP-rhodamine probe; inhibition, % at 3.39 µM; actives 0.28% (n = 340,000); AID 492972, 2010;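 active means inhibition above the screen-wide average of all tested compounds plus 3 SD, cut at about 25% in these data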;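 further: 0% = enzyme with DMSO only and 100% = wells lacking PAFAH1B3 protein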
Target sequence (Q15102 whole entry, looked up): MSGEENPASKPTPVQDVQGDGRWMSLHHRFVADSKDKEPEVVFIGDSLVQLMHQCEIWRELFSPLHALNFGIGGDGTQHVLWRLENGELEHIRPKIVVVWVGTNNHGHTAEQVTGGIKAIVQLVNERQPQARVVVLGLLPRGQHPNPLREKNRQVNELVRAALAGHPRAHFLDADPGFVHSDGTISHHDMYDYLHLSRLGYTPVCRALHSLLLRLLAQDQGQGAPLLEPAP
PAFAH2 inh: PAFAH2 enzyme inhibitors, primary screen, biochemical, fluorescence polarization, human; Platelet-activating factor acetylhydrolase 2, cytoplasmic (Homo sapiens), Q99487; recombinant PAFAH2, FP-rhodamine activity probe; inhibition, % at 3.39 µM; actives 0.99% (n = 340,000);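 active means inhibition above the mean over all tested compounds plus 3 SD, cut at about 30% in these data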;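 further: inhibitors block probe labeling of enzyme so polarization drops; 0% = enzyme with DMSO and 100% = wells lacking PAFAH2 protein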
pPAFAH inh: pPAFAH enzyme inhibitors, primary screen, biochemical, fluorescence polarization, human; Platelet-activating factor acetylhydrolase (Homo sapiens), Q13093; recombinant pPAFAH, FP-rhodamine probe fluorescence polarization; inhibition, % at 3.39 µM; actives 1.5% (n = 330,000); AID 463082, 2010;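 active means inhibition above the mean inhibition across the screen plus 3 SD, cut at about 25% in these data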;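 further: inhibitors block binding of the rhodamine activity-based probe so polarization drops; 0% = enzyme with DMSO and 100% = wells lacking pPAFAH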
ARFGAP1 inhibitor: inhibitors of rat ARFGAP1 GAP activity, primary screen, biochemical, fluorescence polarization, GDP tracer; ADP-ribosylation factor GTPase-activating protein 1 (Rattus norvegicus), Q62848; Arfgap1-stimulated ARF1 GTP hydrolysis, GDP FP detection; inhibition, % at 16.5 µM; actives 0.26% (n = 360,000); AID 651572, 2012;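 active means inhibition above a per-plate limit, mean inhibition of low control wells plus 3 SD, cut at about 25% in these data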;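 further: 0% = DMSO wells with enzyme and 100% = wells lacking Arfgap1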
Target sequence (Q62848 1-136 limits assumed): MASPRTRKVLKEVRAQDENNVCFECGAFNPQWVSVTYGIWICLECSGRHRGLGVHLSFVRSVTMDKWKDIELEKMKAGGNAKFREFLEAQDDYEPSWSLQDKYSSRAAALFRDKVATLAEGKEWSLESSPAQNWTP
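Replicates: Single well per compound | Assay system: Truncated rat Arfgap1 GAP domain | Control set: No-Arfgap1 wells (100%) versus DMSO full-reaction wells (0%) | Times: Enzyme reaction 120 min at 25 °C after 20 min preincubation | Reagent: Human ARF1(Δ1-17)-GTP substrate | Measured by: Tracer-displacement fluorescence polarization with EDTA stop, 620/688 nm | Measure: Percent inhibition of Arfgap1-stimulated GTP hydrolysis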
PAFAH1B2 FP inh: PAFAH1B2 enzyme inhibitors, primary screen, biochemical, fluorescence polarization, human; recombinant PAFAH1B2, FP-rhodamine activity probe; actives 1.2% (n = 340,000); inhibition, % at 3.39 µM; Platelet-activating factor acetylhydrolase IB subunit alpha2 (Homo sapiens), P68402;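 active means inhibition above the mean of all tested compounds plus 3 SD, cut at about 24% in these data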;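 further: 0% = enzyme with DMSO and 100% = wells lacking PAFAH1B2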
PAFAH2 FP conf: PAFAH2 enzyme inhibitors, confirmation, biochemical, fluorescence polarization, human. shares compounds with PAFAH2 inh. recombinant PAFAH2, FP-rhodamine activity probe. inhibition, % at 3.39 µM. actives 65% (n = 2,300). AID 493030, 2011;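 active means mean inhibition over three repeats above a set limit taken from the earlier primary screen, cut at about 30% in these data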;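 further: inhibitor blocks binding of rhodamine activity probe so polarization falls; 0% = enzyme with DMSO and 100% = wells lacking PAFAH2 protein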
Active calls of the source: *; / = not tested or not shown.

SMILES	ASAP1 inh	PAFAH1B3 inh	PAFAH2 inh	pPAFAH inh	ARFGAP1 inhibitor	PAFAH1B2 FP inh	PAFAH2 FP conf
O=[N+]([O-])c1ccc(O)c(C=Nc2cccc3ccccc23)c1	12.4	10.6	7.2	9.0	-8.0	9.3	/
Cc1ccn(C(=O)c2ccc(NC(=O)CC(C)C)cc2)n1	1.5	1.5	62.4*	-0.9	11.6	-1.2	55.8*
Cc1ccc(F)cc1C(=O)N1CCCCC1c1cc(C(=O)Nc2ccccc2)no1 (stereo not drawn)	1.6	/	/	/	-1.1	/	/
CCOC(=O)C1Nc2ccc(OC(F)(F)F)cc2C2C=CCC12 (stereo not drawn)	-8.0	7.8	14.1	5.1	10.9	11.8	/
CC(=O)c1ccccc1NC(=O)COC(=O)/C=C/c1cccs1	6.8	4.1	53.0*	3.8	2.9	-2.2	39.5*
O=C(COC(=O)/C=C/c1ccccc1)NC1CCCCC1	-6.5	3.0	76.3*	9.0	-12.0	2.7	82.9*
COC(=O)C1=C(C)N(C)C(=NCc2ccc3c(c2)OCO3)NC1c1ccc(C(F)(F)F)cc1 (stereo not drawn)	-8.5	/	/	/	3.6	/	/
Cc1ccccc1NC(=O)COC(=O)CC1CCCC1	-11.1	-0.6	43.2*	/	-6.1	4.1	29.0
CC(C)(C)SC(=O)CC1NS(=O)(=O)OCC1NC(=O)OCC(Cl)(Cl)Cl (stereo not drawn)	-4.3	4.5	48.8*	-5.4	-9.7	3.8	33.7*
O=C(O)CCc1ccc(-c2ccccc2)n1Cc1ccco1	-9.6	-0.3	8.2	15.5	-3.9	12.7	/
Cn1nccc1C(=O)OCC(=O)Nc1cccc(Cl)c1	6.8	1.5	66.2*	3.5	10.0	6.7	52.5*
O=C(CN(C(=O)c1csnn1)c1cccc(F)c1)NCc1ccc2c(c1)OCO2	0.2	6.3	7.0	-5.4	-1.7	2.6	/
CNc1ncnc2c1ncn2[C@H]1CN(Cc2cccs2)C[C@@H](CO)O1	3.2	/	/	/	-5.2	/	/
O=C(NCc1cccnc1)c1ccc(-c2cccc(Cl)c2Cl)o1	21.8	4.9	3.1	7.8	2.7	-3.1	/
Cc1nc(S/C(=C/c2ccc(-c3cccc(Cl)c3)o2)C(=O)O)n[nH]1	-6.4	6.1	46.4*	5.8	6.0	20.8	31.9*
COC(=O)C1=C(C)N(Cc2ccc(C(F)(F)F)cc2)C(=NCc2ccccc2C(F)(F)F)NC1c1ccc(C(F)(F)F)cc1 (stereo not drawn)	-0.5	/	/	/	20.3	/	/
COc1ccccc1C(=O)NCc1ccccn1	4.0	7.3	-2.9	-3.8	-3.0	9.0	/
CN(N=Cc1ccccc1O)C(=O)c1ccccc1N	9.5	/	/	/	-3.3	/	/
N#CC1(NC(=O)COC(=O)c2ccccc2SCC(=O)N2CCCC2)CCCCC1	3.8	-1.7	80.6*	9.3	7.3	-7.8	80.4*
Cc1ccc(C(=O)OCC(=O)Nc2ccccc2)cc1NC(=O)c1ccco1	-4.7	1.3	81.5*	8.2	-6.4	-7.3	81.2*
Cc1ccc(/C=C2/C(=O)ON=C2c2ccccc2)o1	-1.4	6.5	13.8	15.0	-3.9	17.5	/
COc1cc(/C=C/C(=O)OCC(=O)N2CCC(C)CC2)ccc1OCC#N	-5.2	8.8	41.6*	0.4	12.6	1.1	22.2
